Active and inactive are the calls of the source. The rule behind the calls is not given here.
How the values were obtained:
H3N2 subtype [1] = test: Antiviral activity against Influenza A virus (A/Hong Kong/7/1987(H3N2)) infected in MDCK cells assessed as inhibition of virus-induced cytopathogenicity at 500 uM by MTS assay; assay type: functional, organism-based
[2] = Cytotoxicity against MDCK cells by MTS assay; assay type: cell-based, Canis lupus familiaris; conditions: dog
Trypanosoma brucei [3] = test: Antiparasitic activity against Trypanosoma brucei 427 bloodstream forms assessed as inhibition of parasite growth after 48 hrs; assay type: functional, organism-based
How it was run: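 Bloodstream-form T. brucei strain 427 were grown at 37 °C and pH 7.4 in modified Iscove's medium, in 4 ml cultures for 48 h across a drug range of 0.1 to 25. Cell densities were counted by hemocytometer and growth was expressed as % of untreated controls. IC50 and IC90 were derived from these counts, as mean ± SD of three experiments.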

H3N2 subtype [4] = test: Antiviral activity against Influenza A virus (A/Hong Kong/7/1987(H3N2)) infected in MDCK cells assessed as inhibition of virus-induced cytopathogenicity by MTS assay; assay type: functional, organism-based
How it was run: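 MDCK cells infected with influenza A/HK/7/87 (H3N2), whose M2 carries serine at position 31. Virus-induced cytopathic effect was read after multiple replication cycles at 72 h post infection by microscopic scoring and by a colorimetric formazan MTS cell-viability assay. EC50 is the concentration giving 50% inhibition of CPE by MTS. Compounds were tested as hydrochlorides, aminoalcohols as free bases. Values are mean ± SD with the number of independent determinations.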

[5] = Selectivity index, ratio of MCC for MDCK cells to EC50 for Influenza A virus (A/Hong Kong/7/1987(H3N2)); assay type: toxicity, cell-based; conditions: dog, read-out: Selectivity Index
Trypanosoma brucei [6] = test: Antiparasitic activity against Trypanosoma brucei 427 bloodstream forms assessed as inhibition of parasite growth at 5 ug/mL after 48 hrs; assay type: functional; conditions: Trypanosoma brucei, 427, 48 h; read-out: GI
[7] = Trypanosoma brucei, 427, 48 h, read-out: IC50

Compound	inhibition (H3N2 subtype [1])	MCC [2]	IC90 (Trypanosoma brucei [3]; Trypanosoma brucei, 427, 48 h)	IC50 (Trypanosoma brucei [3]; [7])	EC50 (H3N2 subtype [4])	selectivity ratio [5]	inhibition of growth at 5 µg/mL (Trypanosoma brucei [6])	IC50 (Trypanosoma brucei [3])
CNC1(c2ccccn2)C2CC3CC(C2)CC1C3 (centres undefined)	inactive	264 µM	> 25 µM	24.6 µM				
NCCC1(O)CC2CC3CC(C2)C1C3 (centres undefined)		512 µM			7.68 µM	67	30%	Not Active
CN(C)CCCC12CC3CC(CC(C3)C1N)C2 (centres undefined)	inactive	> 200 µM					30%	Not Active
NCC1(CO)C2CC3CC(C2)CC1C3 (centres undefined)		87 µM			0.34 µM	256	30%	Not Active
NC1(CO)C2CC3CC(C2)CC1C3 (centres undefined)		> 459 µM	18.2 µM	9.4 µM	1.46 µM	> 314		
NC(=O)c1ncn([C@@H]2O[C@H](CO)[C@@H](O)[C@H]2O)n1 [RIBAVIRIN]					8.7 µM			
NCC1(O)C2CC3CC(C2)CC1C3 (centres undefined)	inactive						30%	Not Active
NCCC12CC3CC(CC(C3)C1O)C2 (centres undefined)		512 µM			8.6 µM	60	30%	Not Active
OC1(C2CCCCN2)C2CC3CC(C2)CC1C3 (centres undefined)	inactive	208 µM					30%	Not Active
CNC(CN)C12CC3CC(CC(C3)C1)C2 (centres undefined)	inactive	404 µM	7.8 µM	5.2 µM				
NCCC1(O)C2CC3CC(C2)CC1C3 (centres undefined)		17 µM			6.24 µM	3	30%	Not Active
CN(C)CCCC12CC3CC(CC(C3)C1O)C2 (centres undefined)	inactive	> 250 µM	1.8 µM	0.84 µM				
NC1CC2CC3CC(C2)C1C3 (centres undefined)		107 µM			1.5 µM	69	30%	Not Active
NC1C2CC3CC(C2)CC1(c1ccccc1)C3 (centres undefined)	inactive	218 µM	> 20 µM	11.1 µM				
CN(C)CCC[C@]1(O)CC2CC3CC(C2)C1C3 (some centres undefined)	inactive	> 250 µM	1.7 µM	0.84 µM				
NC12CC3CC(CC(C3)C1)C2 [AMANTADINE]		> 100 µM			2 µM	> 51		
CC(N)C12CC3CC(CC(C3)C1)C2 (centres undefined) [RIMANTADINE]		> 100 µM	14 µM		≤ 0.362 µM	> 276		

From ChEMBL document CHEMBL1275292, “Design and synthesis of bioactive adamantanaminoalcohols and adamantanamines” (Eur J Med Chem, 2010)
